# Screening data (PubChem BioAssay)
# The list is not random: actives were taken first. Their share in the collection is about 2.9%.
# SENP8 block-1: SENP8 (human) protease inhibition; Q96LD8; recombinant SENP8, Nedd8 substrate fluorescence; inhibition, % at 20 µM; 360,000 compounds, 0.64% hits; in the data active means inhibition mostly above about 40%, no sharp cut-off; inactive means mostly below about 27%
# Target sequence (Q96LD8 whole entry, looked up): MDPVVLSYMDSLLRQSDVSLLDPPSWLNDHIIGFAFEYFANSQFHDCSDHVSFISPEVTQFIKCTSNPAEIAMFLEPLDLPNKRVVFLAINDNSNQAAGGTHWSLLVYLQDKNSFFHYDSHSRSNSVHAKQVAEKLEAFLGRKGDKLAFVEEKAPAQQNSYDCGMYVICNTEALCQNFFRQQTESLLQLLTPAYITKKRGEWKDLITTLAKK
# SENP8 block-2: inhibitors of human SENP8 protease; Q96LD8; purified SENP8, Z-RLRGG-aminoluciferin cleavage, luminescence; inhibition, % at 10 µM; 330,000 compounds, 1.2% hits; AID 2540; in the data active means inhibition above about 50%
# SENP6 block: SENP6 protease inhibition; Q9GZR1; Recombinant SENP6 catalytic domain, aminoluciferin luminescence; inhibition, % at 10 µM; 330,000 compounds, 1.8% hits; AID 2599;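 active means inhibition above about 50% at the single tested dose, limit read from the data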;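 further: plate controls were DMSO wells with enzyme for no effect and DMSO wells lacking enzyme for full effect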
# Target sequence (Q9GZR1 628-1112 limits assumed): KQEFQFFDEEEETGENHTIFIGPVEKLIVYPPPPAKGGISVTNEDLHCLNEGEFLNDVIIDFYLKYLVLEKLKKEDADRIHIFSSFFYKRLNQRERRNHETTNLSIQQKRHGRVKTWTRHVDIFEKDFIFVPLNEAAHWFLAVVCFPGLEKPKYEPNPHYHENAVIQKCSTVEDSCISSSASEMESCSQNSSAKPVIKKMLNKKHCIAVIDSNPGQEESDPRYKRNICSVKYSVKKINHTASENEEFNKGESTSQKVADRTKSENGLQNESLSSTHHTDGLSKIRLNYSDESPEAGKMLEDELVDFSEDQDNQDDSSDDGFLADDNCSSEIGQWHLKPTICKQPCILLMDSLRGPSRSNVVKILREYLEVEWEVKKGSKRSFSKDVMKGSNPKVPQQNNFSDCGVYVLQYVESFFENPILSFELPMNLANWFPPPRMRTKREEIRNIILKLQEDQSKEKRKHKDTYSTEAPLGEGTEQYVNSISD
# SENP1 FRET inh: inhibitors of human SENP1 SUMO protease catalytic domain; Q9P0U3; recombinant SENP1 catalytic domain, CyPet-SUMO1-YPet FRET cleavage; inhibition, % at 10 µM; 360,000 compounds, 0.21% hits; AID 624204;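 active means inhibition at least 30% at 10 µM, raw YFP signal under a set limit, fluorescence ratio 0.5 to 1.5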;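 further: 0% = enzyme with DMSO and 100% = no enzyme wells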
#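 System: Recombinant human SENP1 catalytic domain, His6-tagged | Incubation: Enzyme reaction for 50 min at room temperature, dark | Medium: Tris pH 8 with BME, BSA, NP40 and catalase | Also added: 25 nM SUMO1 FRET substrate | Compound: 10 µM single point, 0.5% DMSO | Measured by: FRET fluorescence in CFP and YFP emission channels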
# SENP7 inh: blocks the human protease SENP7; Q9BQF6; recombinant SENP7, Z-RLRGG-aminoluciferin luminescence, 40 min; inhibition, % at 5 µM; 330,000 compounds, 1.5% hits; AID 434973;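 active means inhibition above about 50% at the single test dose, limit read from the data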;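 further: plate controls were DMSO with enzyme for no effect and no enzyme buffer wells for full effect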
# HSP90 refold inh: HSP90 refolding inhibition in rabbit reticulocyte lysate; luciferase refolding luminescence, 3 h; 290,000 compounds, 0.91% hits; inhibition, % at 5.6 µM;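 active means inhibition above the screen-wide mean plus 3 SD, computed separately per campaign, cut at about 16% in these data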;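 further: 0% = DMSO wells and 100% = 60 µM geldanamycin wells; inhibitors lower the luminescence because luciferase stays unfolded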
# SENP8 inh conf: confirmation of human SENP8 protease inhibitors; purified SENP8, Nedd8-AMC/pro-Nedd8 cleavage fluorescence, 30 min; inhibition, % at 25 µM; AID 624319; 1,400 compounds, 15% hits; shares compounds with SENP8 block-1; in the data active means inhibition mostly above about 39%, no sharp cut-off; inactive means mostly below about 34%
# The depositor's hits bear a star; x = no result shown; ! = a repeat was not active.
SMILES,SENP8 block-1,SENP8 block-2,SENP6 block,SENP1 FRET inh,SENP7 inh,HSP90 refold inh,SENP8 inh conf
COc1ccc(C(=O)NN/C(C)=C/C(=O)c2ccccc2)cc1,11.4,3.3,-15.0,0.7,7.5,1.1,x
Cc1cn(C2CC(OC(=O)C(C)C)C(CO)O2)c(=O)[nH]c1=O (stereo not given),21.4,-4.4,9.5,1.4,2.7,x,x
CCc1sc(C(=O)Nc2ncccc2C)cc1C,-2.7,1.0,-22.6,1.4,9.0,-2.8,x
Cc1ccc(NC(=O)C(C)C(=O)Nc2ccc(C)cc2)cc1,1.8,5.6,-8.1,-0.2,-7.1,1.2,x
Fc1ccc(-c2nc(-c3cccs3)[nH]c2-c2ccc(F)cc2)cc1,-294.9,-5.0,6.7,15.8,-1.5,1.3,x
Cc1[nH][nH]c(=O)c1C(c1c(C)[nH][nH]c1=O)c1cn(Cc2ccc(Cl)c(Cl)c2)c2ccccc12,72.8*,x,x,-4.3,x,3.7,68.3*
O=C(O)c1ccccc1NC(c1ccccc1)c1ccc(Cl)cc1 (stereo not given),-295.8,-4.6,-20.2,2.1,5.2,-6.2,x
CCOC(=O)C1=C(C)NC(=O)NC1c1ccc(OCCO)c(OC)c1 (stereo not given),40.0*,-8.3,-6.2,1.0,-5.5,0.9,3.1
Cc1ccc(S(=O)(=O)CCC(=O)OC(C)C(=O)Nc2ccc(N3CCOCC3)cc2)cc1 (stereo not given),11.3,5.1,-16.6,1.6,2.0,x,x
CC1(C)Cc2c(C#N)c(N)n(-c3ccccc3)c(=S)c2CO1,-136.2,11.4,4.2,-53.4,9.8,-4.0,x
CCOc1ccc(C(=O)CC(NCc2cccs2)C(=O)O)cc1 (stereo not given),11.0,x,x,-4.8,x,-0.5,x
CSc1ccccc1C(=O)Nc1ccc2c(c1)OCCO2,21.7,-20.4,12.1,-1.7,17.7,-1.2,x
COc1cc(N(C(C)=O)c2ccc(O)c(C(=O)O)c2)c2ncccc2c1,44.0*,x,x,2.7,x,x,61.2*
COc1ccc(NC(=O)C/C(C)=N/NC(=O)c2ccccn2)c(OC)c1,19.7,-11.5,-5.0,2.1,6.0,8.3,x
Cn1cnc2nc[nH]c2c1=O,58.4*,x,x,4.2,x,x,12.4
CNc1cc([N+](=O)[O-])ccc1N/C=C/C(=O)c1cccs1,42.0*,-9.8,9.3,16.8,-10.7,0.8,19.0
CCOC(=O)c1ccc(NC(=O)c2ncn3c2C(=O)NC[C@H]3C)cc1,-2.1,x,x,2.1,x,x,x
Cc1ccc(C(=O)Nc2c(-c3ccc(Cl)cc3)[nH][nH]c2=O)cc1,46.7*,x,x,1.6,x,x,30.4
CC1(C)NC(=O)N(c2ccc([N+](=O)[O-])c(C(F)(F)F)c2)C1=O,11.6,5.8,8.9,-0.8,1.8,x,x
COc1ccc(NC(=O)c2ocnc2C)cc1OC,12.0,-16.0,-1.0,2.5,-3.2,4.0,x
CCc1ccc(N2C(=O)C(Cl)=C(N3CCOCC3)C2=O)cc1,41.1*,-6.7,-6.3,8.8,9.0,7.2,13.4
O=C1O[C@@H]([C@H](O)CO)C(O)=C1O,40.4*,0.3,-10.1,-0.1,0.1,x,26.4
CC1=CC(=O)C(Sc2ccc(C)cc2)=CC1=O,22.0,x,x,1.4,x,x,x
NC(=NC1CCCCC1)c1ccc([N+](=O)[O-])cc1,41.7*,7.6,-7.0,1.3,3.3,-0.3,5.3
COc1ccc(CN(C2CCCC2)S(=O)(=O)c2ccc(-n3cnnn3)cc2)cc1,43.7*,-8.1,-13.8,-1.2,4.5,-0.5,22.7
SMILES,SENP8 block-1,SENP8 block-2,SENP6 block,SENP1 FRET inh,SENP7 inh,HSP90 refold inh,SENP8 inh conf
CC(C)OC(=O)c1ccc(NC(=O)c2ccccc2)cc1,24.5,15.2,35.5,1.6,29.2,0.1,x
CC(=O)n1cc(CO)c2ccccc21,44.9*,-0.2,-8.9,-0.3,-2.7,-7.2,8.5
COc1ccc(OCc2cc(C(=O)NC(C)c3nc(C)cs3)no2)c(Cl)c1 (stereo not given),1.5,x,x,-4.7,x,x,x
O=C(NCc1ccco1)N1c2ccccc2Sc2ccccc21,6.8,-0.5,2.3,1.0,-0.8,2.4,x
Cc1cccc(/N=C/c2c(O)ccc3oc4c(c23)CCCC4)n1,-16.0,5.6,6.6,4.1,1.9,-5.2,x
Cc1ccc(NC(=O)c2sc(N)nc2-c2ccc([N+](=O)[O-])cc2)c(C)c1,45.0*,-7.5,-3.5,5.5,-13.5,2.9,11.3
CCOC(=O)/C(C#N)=C\C=C1C=CN(C)C=C1,51.7*,2.3,9.3,-17.2,11.4,1.5,35.9
CC1=CC2(O)OCCN(CCO)C2=CC1=O (stereo not given),44.2*,8.3,8.9,-4.4,3.1,2.4,31.9
O=C(Cc1cc(=O)[nH][nH]1)N/N=C/c1c(Cl)cccc1Cl,44.5*!,4.0,11.1,2.3,-3.6,2.0,19.1
Cc1noc(NS(=O)(=O)c2ccc(NC(=O)CCC3CCCC3)cc2)c1C,42.7*,-13.5,-8.0,2.5,-5.4,0.8,-7.9
C=CCNC(=S)NN=C1CCC(c2ccccc2)CC1 (stereo not given),45.1*,15.4,10.0,1.5,-2.7,-4.3,18.0
O=c1c(-c2ccc(O)cc2O)coc2cc(O)cc(O)c12,54.8*,3.8,7.7,2.1,-2.5,2.1,21.7
CCOC(=O)C1=C(N)Oc2c(c(=O)[nH]c3ccccc23)C1c1ccccc1 (stereo not given),-92.1,-1.0,-2.6,-5.9,2.8,-0.6,x
O=[N+]([O-])c1cccc(C(=Nc2cccc(Cl)c2)NO)c1,40.9*,4.9,-6.2,2.5,3.0,2.1,22.6
CCC(C)(C)C1CCC(=NNC(=S)Nc2ccccc2)CC1 (stereo not given),45.4*,4.7,-10.3,2.5,4.8,5.3,0.0
Cc1cc(=O)n(-c2ccc3ccccc3n2)[nH]1,46.9*,-3.0,16.4,2.7,3.5,4.1,16.7
O=C(Nc1ccc(N2CCN(C(=O)c3ccc(Cl)cc3)CC2)cc1)c1ccc([N+](=O)[O-])o1,33.4*,x,x,3.2,x,-0.2,26.0
CCC(=O)Nc1c(C#N)c2nc3ccccc3nc2n1-c1ccc(C)cc1,-437.6,x,x,-34.3,x,x,x
CCN(C(=O)c1cn(C)c(=O)c2cc(OC)c(OC)cc12)c1cc(OC)ccc1OC,42.6*,-1.4,-12.6,0.9,-0.4,1.0,13.3
CC(C)CCNS(=O)(=O)c1ccc(-c2ccc(S(=O)(=O)NCCC(C)C)cc2)cc1,6.6,-1.6,-38.8,-1.2,-1.5,2.6,x
CSc1cccc(NC(=S)N(CCCN2CCCC2)Cc2cccs2)c1,45.7*,0.7,-2.1,1.3,-4.7,0.3,-3.8
O=C1C(Cl)=C(N2CCN(Cc3ccccc3)CC2)C(=O)N1c1ccccc1,48.2*,-3.8,-12.2,7.6,-4.1,0.2,10.6
